From PubChem
An excerpt weighted towards active compounds, which were near 7.2% of everything screened.
tolC growth inh = E. coli tolC mutant growth inhibition; growth inhibition, % at 10 µM (by protocol); E. coli BW25113 tolC mutant growth, OD615; AID 573; hit rate 2.2% among 65,000;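 active = growth inhibition at or above a cutoff equal to the mean over every tested compound plus 3 SD, cut at about 60% in these data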;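 also: growth measured after 20 h incubation at 37 °C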
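Material: E. coli BW25113 ΔtolC::kan, tolC deletion mutant strain. Measure: percent growth inhibition. Schedule: 37 °C, 20 h exposure. Doses: single-point testing at 10 µM. Signal: A615 absorbance measurement. Buffer or medium: kanamycin-containing LB broth (50 µg/mL).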
PostGolgi ctrl = yeast control strain growth, post-Golgi counter-screen; efflux-deficient yeast background strain, growth absorbance A615, 16 h; hit rate 5% among 98,000; inhibition, % at 10 µM; AID 738
E coli WT exp = blocks growth of wild type E. coli BW25113 | hit rate 0.15% among 98,000 | OD600 absorbance | growth inhibition, % at 100 µM;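 active = growth inhibition above about 50% at one test dose, limit read from the data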;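 also: growth measured after 20 h incubation at 37 °C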
PLAP act = activates human placental alkaline phosphatase; P05187; purified PLAP enzyme, luminescent substrate read-out; hits give high values; activation fold at 20 µM; hit rate 1.2% among 96,000; AID 696; in the data active = activation fold above about 2
Target sequence (P05187 whole entry, looked up): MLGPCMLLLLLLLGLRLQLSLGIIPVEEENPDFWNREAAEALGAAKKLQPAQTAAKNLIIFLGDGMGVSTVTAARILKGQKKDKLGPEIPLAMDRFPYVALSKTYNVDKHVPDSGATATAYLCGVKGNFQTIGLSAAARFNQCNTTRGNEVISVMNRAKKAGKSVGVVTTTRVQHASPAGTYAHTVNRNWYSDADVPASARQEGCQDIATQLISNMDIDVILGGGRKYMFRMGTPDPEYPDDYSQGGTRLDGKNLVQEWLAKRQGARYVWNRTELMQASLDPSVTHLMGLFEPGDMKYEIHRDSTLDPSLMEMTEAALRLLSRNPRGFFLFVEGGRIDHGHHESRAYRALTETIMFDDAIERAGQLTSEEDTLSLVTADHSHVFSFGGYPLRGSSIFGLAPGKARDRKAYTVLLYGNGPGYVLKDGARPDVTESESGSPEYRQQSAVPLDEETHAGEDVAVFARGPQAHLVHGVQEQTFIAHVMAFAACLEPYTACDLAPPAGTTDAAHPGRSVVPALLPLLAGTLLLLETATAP
PostGolgi yeast = growth inhibition of a yeast mutant, post-Golgi transport screen; post-Golgi transport phenotypic cell assay; inhibition, % at 10 µM; hit rate 0.9% among 98,000; AID 739;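 also: yeast cells grown in 1536-well plates; yeast grown about 18 h at 30C before absorbance read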
Of the large screens only hits and unclear results are named; the others gave an inactive call. Rule as the data show it, unless noted: active = inhibition above about 30%; inactive = the rest.

CCOC(=O)COc1ccc2c(c1)C(=O)CC(C)(c1cccnc1)O2 (centres undefined)	PostGolgi ctrl 42
N#C/C(=C\c1cccs1)Sc1nc2ccccc2s1	tolC growth inh 70.0, PostGolgi ctrl 35.5
O=C(Cc1ccccc1)NC(NCCc1ccccc1)C(Cl)(Cl)Cl (centres undefined)	none (no result: tolC growth inh)
CC(=O)c1sc(NC(=O)c2cc3c(C)nn(-c4ccccc4)c3s2)nc1C	none (no result: tolC growth inh)
Cc1ccc(NS(=O)(=O)c2cc(C(=O)N3CCc4ccccc4C3)ccc2Cl)cc1	PostGolgi ctrl 63.8, PostGolgi yeast 35.2 (no result: tolC growth inh)
CCc1ccc(C2CC(c3ccc(C)cc3)n3nc(N)nc3N2)cc1 (centres undefined)	none (no result: PostGolgi ctrl, E coli WT exp, PLAP act, PostGolgi yeast)
Cc1cccc(N2CCN(CC(=O)Nc3nccs3)CC2)c1C	PLAP act 2.3, PostGolgi yeast 38.7 (no result: tolC growth inh)
COc1ccc(OC)c(CN2CCN(C(=O)c3cccs3)CC2)c1	none
CCc1ccc(OCC(=O)N(C)CCC#N)c(Br)c1	PostGolgi ctrl 39
COc1ccc(NC(=O)c2ccc(CN3CCN(c4ccccc4)CC3)cc2)cc1	PostGolgi yeast 64
CCCC(c1nnnn1Cc1cccs1)N1CCN(c2nc3ccccc3s2)CC1 (centres undefined)	PostGolgi yeast 47.1
COc1ccc(C(c2nnnn2Cc2ccccc2)N2CCN(c3nc4ccccc4s3)CC2)cc1 (centres undefined)	none
COc1ccc(OC)c(CN2CCN(C(=O)c3cccc4ccccc34)CC2)c1	PostGolgi ctrl 34
O=C(Cn1nc(Cc2cccnc2)c2ccccc2c1=O)NCc1ccc(F)cc1	none (no result: tolC growth inh)
N#C/C(=C\C1CC=CCC1)c1nc2ccccc2[nH]1 (centres undefined)	tolC growth inh 64.1
CN1CCc2nc3sc(C(=O)C45CC6CC(CC(C6)C4)C5)c(N)c3cc2C1	PostGolgi ctrl 95, PostGolgi yeast 100 (no result: tolC growth inh)
CC1(c2ccccc2)CC(C)(C)N(C(=O)C2CCCO2)c2ccccc21 (centres undefined)	PostGolgi ctrl 65.9 (no result: tolC growth inh)
COCCCNC(=O)Cn1nc(-c2ccc(C)cc2)ccc1=O	none
CCN1CCN(C(=S)c2ccc(Br)cc2)CC1	none (no result: tolC growth inh)
CC(C)C(NC(=O)CN1C(=O)c2ccccc2S1(=O)=O)C(C)C	PostGolgi ctrl 31
CCc1c(C(=O)Nc2ncn(Cc3cccc(C)c3)n2)csc1C	tolC growth inh 62.4 (no result: PLAP act)
COc1ccc(CC(=O)Nc2ccc(S(=O)(=O)Nc3nccc(C)n3)cc2)cc1	PLAP act 2.1 (no result: tolC growth inh)
N#Cc1c(C(F)(F)F)cc(-c2ccco2)nc1SCc1ccccn1	none
Cc1cc(C)c(S(=O)(=O)c2ccccc2C)c(Oc2ccccc2)n1	PostGolgi ctrl 30 (no result: tolC growth inh)
CCOC(=O)c1oc2ccc3c(c2c1C)C(=O)CC1(CCN(C(=O)OCC)CC1)O3	PostGolgi ctrl 35
CC1=C(C(=O)Nc2cc(-c3cccc(F)c3)[nH]n2)C2(CCCCC2)OC1=O	PostGolgi ctrl 31.7
COc1cccc(C(=O)Nc2cccc(SC)c2)c1	PostGolgi ctrl 30.2
CSC1=C(C#N)C(c2cccc(Br)c2)CC(=O)N1 (centres undefined)	none (no result: PLAP act)
CCCn1c2c(c(O)c(C(=O)Nc3ccccc3)c1=O)CCCC2	none
CCOC(=O)COc1ccc2c(c1)C(=O)CC1(CCCCC1)O2	none (no result: tolC growth inh)
O=C(Cc1ccc(Br)cc1)c1ccc(O)cc1O	tolC growth inh 95, PostGolgi ctrl 30, E coli WT exp 59
O=C(O)CCCn1nc(-c2ccccc2)c2ccccc21	none
Oc1ccc(Cl)cc1CNc1ccc(Br)cn1	PostGolgi ctrl 48
Cn1c(/C(C#N)=C/C2CC=CCC2)nc2ccccc21 (centres undefined)	none
O=C1CCCc2c1cc(-c1ccccc1)n2-c1ccccc1	PostGolgi ctrl 51 (no result: tolC growth inh)
O=C(Cc1cccs1)NCc1ccco1	none
CC1(c2cc([N+](=O)[O-])cc([N+](=O)[O-])c2)CC(C)(C)N(C(=O)c2ccccc2)c2ccccc21 (centres undefined)	none (no result: tolC growth inh)
O=C(O)CCSc1nc2ccccc2s1	none
Cc1onc(-c2ccccc2Cl)c1C(=O)Nc1ccccc1N1CCOCC1	none (no result: tolC growth inh)
COc1ccccc1NC(=O)CC1C(=O)NCCN1C(=O)Nc1ccccc1 (centres undefined)	none (no result: tolC growth inh)
CN(CC(=O)NCCN1CCN(c2ccccc2)CC1)S(=O)(=O)c1ccc2c(c1)CCC(=O)N2	none (no result: tolC growth inh)
CCOc1nc(-c2ccncc2)nc2ccccc12	PostGolgi ctrl 35 (no result: PLAP act)
COc1cc(N/C=C(\C(C)=O)c2ccccc2)cc(OC)c1	none (no result: tolC growth inh)
O=S(=O)(Nc1ccc2c3c(cccc13)CC2)c1ccc(F)cc1	PostGolgi ctrl 40.2 (no result: tolC growth inh)
c1ccc(Oc2cccc(NC3=NCCC3)c2)cc1	none
COC(=O)c1ccc(COc2ccccc2/C=N/NS(=O)(=O)c2ccc(C)cc2)cc1	none (no result: tolC growth inh)
Cc1ccc(F)cc1NC(=O)C12CC3CC(C1)CC(n1cnc([N+](=O)[O-])n1)(C3)C2	none (no result: tolC growth inh)
COc1ccc(OC)c(NC(=O)CC2C(=O)NCCN2C(=O)Nc2cccc(Cl)c2)c1 (centres undefined)	PLAP act 2 (no result: tolC growth inh)
CCOC(=O)c1cnc(-n2nc(C)cc2C)nc1NCCO	none (no result: tolC growth inh)
CCc1cc(C(c2ccc(F)cc2)N2CCOCC2)c(NC(=O)c2ccccc2)s1 (centres undefined)	PostGolgi yeast 32 (no result: tolC growth inh)
CCOC(=O)c1c(C)n(C)c2ccc(OCC(O)Cn3nc(C)c(Br)c3C)cc12 (centres undefined)	tolC growth inh 88 (no result: PostGolgi ctrl, E coli WT exp, PLAP act, PostGolgi yeast)
Fc1ccc2c(c1)C(c1ccncc1)=NNC(c1cccnc1)=N2	none (no result: tolC growth inh)
O=C(COc1cccc2ccccc12)NNC(=O)C1CCCO1 (centres undefined)	PLAP act 2.2 (no result: tolC growth inh)
S=C(c1ccc(Br)cc1)N1CCN(Cc2ccccc2)CC1	PostGolgi ctrl 33 (no result: tolC growth inh)
CCOc1ccc(OCC)c(NC(=O)CN2CCN(c3cc(C)ccc3C)CC2)c1	none
COC(=O)CSc1nc(NC#N)nc(NC(C)C)n1	none (no result: tolC growth inh)
Cc1ccc(SC(C)C(=O)Nc2ccncc2)cc1 (centres undefined)	PostGolgi ctrl 90, PostGolgi yeast 102 (no result: tolC growth inh)
CCOC(=O)c1c(NC(=O)c2cc(C3CC3)on2)sc2c1CCCC2	none (no result: PostGolgi ctrl, E coli WT exp, PLAP act, PostGolgi yeast)
CCOC(=O)C1=C(C)NC(=O)NC1/C(C)=C/c1ccccc1 (centres undefined)	none
C=CCCCCCCCCc1nc(=S)[nH][nH]1	PostGolgi ctrl 67 (no result: tolC growth inh)
Cc1ccccc1NC(=S)NCc1ccc2c(c1)OCO2	PostGolgi ctrl 38 (no result: tolC growth inh)
COc1cc(OC)cc(C(=O)Nc2ccc(-n3cnnn3)c(C)c2)c1	none
Cc1ccsc1C(=O)Nc1nnc(-c2ccco2)o1	tolC growth inh 98.2, E coli WT exp 85.0
O=C(COc1ccccc1Br)NCc1ccccn1	PostGolgi ctrl 32.3 (no result: tolC growth inh)
Cc1ccc(S(=O)(=O)Cn2nnnc2CN2CCCC3(CCCCC3)C2)cc1	tolC growth inh 75.9
N#CC1=C(N)N=C(SCc2cccc3ccccc23)C(C(N)=O)C12CCCCC2 (centres undefined)	none (no result: tolC growth inh)
CCCCNC(=O)c1onc(CSc2ccc(C(C)C)cc2)c1C(=O)O	none (no result: tolC growth inh)
CCOc1ccc(-n2c(C)nc3c(cnn3-c3ccc(Cl)cc3)c2=O)cc1	none
Cc1ccc(C(=O)CCC(=O)Nc2cccnc2)cc1C	none
CCOC(=O)c1cnc(-n2nc(C)cc2C)nc1NC(C)c1ccccc1 (centres undefined)	tolC growth inh 100, PostGolgi ctrl 44 (no result: PLAP act)
CCOC(=O)c1cc(C)n(S(=O)(=O)c2ccc(C)cc2)c1C	tolC growth inh 66
O=C1COc2cccnc2N1	PostGolgi ctrl 38
